Test results: paper PMC5292677 (Leukemia, 2016)

System: patients with myelofibrosis
Experiment: Phase I safety: drug-related adverse events, DLTs, tolerability
Type: in vivo, human
In short: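 Design was 3+3 dose escalation of oral test compound QD (75–400 mg) or BID (100–400 mg) in 28-day cycles. AEs were graded by CTCAE v4.0 with causality, alongside labs, ECGs, vital signs and physical exams. A DLT was grade 4 cytopenia, other grade 3/4 hematologic toxicity, or grade 3/4 non-hematologic toxicity, excluding manageable GI events. The population was all patients dosed ≥1 time.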

[1] = baseline platelet count <100 × 10^9/l
[2] = baseline platelet count <100 × 10^9/l (n=16)
[3] = baseline platelet count ⩾100 × 10^9/l
[4] = baseline platelet count ⩾100 × 10^9/l (n=32)

SMILES: C[C@H](Nc1cc(-c2cnn(C)c2)cc(Nc2cnccn2)n1)c1ccc(F)cc1 [NS-018]
- Cases of anemia (grade 2) (300 mg QD): 1 case
- Rate of discontinuations owing to AEs (300 mg QD): 13%
- Drug-related anemia, Grade 1/2 (300 mg QD (n=16)): 1 (6) n (%)
- Drug-related anemia, all grades (300 mg QD (n=16)): 1 (6) n (%)
- Drug-related diarrhea, all grade (300 mg QD (n=16)): 2 (13) n (%)
- Drug-related diarrhea, grade 3 or 4 (300 mg QD (n=16)): 0 n (%)
- Drug-related dizziness, all grade (300 mg QD (n=16)): 3 (19) n (%)
- Drug-related dizziness, grade 3 or 4 (300 mg QD (n=16)): 1 (6) n (%)
- Drug-related esophageal reflux, all grade (300 mg QD (n=16)): 1 (6) n (%)
- Drug-related esophageal reflux, grade 3 or 4 (300 mg QD (n=16)): 0 n (%)
- Drug-related headache, all grade (300 mg QD (n=16)): 2 (13) n (%)
- Drug-related headache, grade 3 or 4 (300 mg QD (n=16)): 0 n (%)
- Drug-related nausea, all grade (300 mg QD (n=16)): 0 n (%)
- Drug-related paresthesia, all grade (300 mg QD (n=16)): 1 (6) n (%)
- Drug-related paresthesia, grade 3 or 4 (300 mg QD (n=16)): 0 n (%)
- Drug-related thrombocytopenia, Grade 1/2 (300 mg QD (n=16)): 0 n (%)
- Drug-related thrombocytopenia, Grade 3 (300 mg QD (n=16)): 2 (13) n (%)
- Drug-related thrombocytopenia, Grade 4 (300 mg QD (n=16)): 1 (6) n (%)
- Drug-related thrombocytopenia, all grades (300 mg QD (n=16)): 3 (19) n (%)
- Drug-related vomiting, all grade (300 mg QD (n=16)): 1 (6) n (%)
- Drug-related vomiting, grade 3 or 4 (300 mg QD (n=16)): 0 n (%)
- Drug-related weight increased, all grade (300 mg QD (n=16)): 0 n (%)
- Drug-related grade 3 dyspnea (300 mg QD cohort): 6%
- Patients who discontinued owing to AEs (beyond DLT) (400 mg BID): 2 patients
- Drug-related anemia, Grade 1/2 (400 mg BID (n=8)): 1 (13) n (%)
- Drug-related anemia, Grade 3 (400 mg BID (n=8)): 1 (13) n (%)
- Drug-related anemia, Grade 4 (400 mg BID (n=8)): 0 n (%)
- Drug-related anemia, all grades (400 mg BID (n=8)): 2 (25) n (%)
- Drug-related diarrhea, all grade (400 mg BID (n=8)): 1 (13) n (%)
- Drug-related diarrhea, grade 3 or 4 (400 mg BID (n=8)): 0 n (%)
- Drug-related dizziness, all grade (400 mg BID (n=8)): 2 (25) n (%)
- Drug-related dizziness, grade 3 or 4 (400 mg BID (n=8)): 1 (13) n (%)
- Drug-related esophageal reflux, all grade (400 mg BID (n=8)): 0 n (%)
- Drug-related headache, all grade (400 mg BID (n=8)): 1 (13) n (%)
- Drug-related headache, grade 3 or 4 (400 mg BID (n=8)): 0 n (%)
- Drug-related nausea, all grade (400 mg BID (n=8)): 0 n (%)
- Drug-related paresthesia, all grade (400 mg BID (n=8)): 0 n (%)
- Drug-related thrombocytopenia, Grade 1/2 (400 mg BID (n=8)): 0 n (%)
- Drug-related thrombocytopenia, Grade 3 (400 mg BID (n=8)): 1 (13) n (%)
- Drug-related thrombocytopenia, Grade 4 (400 mg BID (n=8)): 0 n (%)
- Drug-related thrombocytopenia, all grades (400 mg BID (n=8)): 1 (13) n (%)
- Drug-related vomiting, all grade (400 mg BID (n=8)): 0 n (%)
- Drug-related weight increased, all grade (400 mg BID (n=8)): 0 n (%)
- DLT: grade 3 dizziness (400 mg BID cohort): 1 patient
- Tolerability as judged by the Safety Review Committee (400 mg BID/QD, based on proportion of drug-related neurological AEs): intolerable
- Drug-related anemia, Grade 1/2 (400 mg QD (n=4)): 1 (25) n (%)
- Drug-related anemia, all grades (400 mg QD (n=4)): 1 (25) n (%)
- Drug-related diarrhea, all grade (400 mg QD (n=4)): 1 (25) n (%)
- Drug-related diarrhea, grade 3 or 4 (400 mg QD (n=4)): 0 n (%)
- Drug-related dizziness, all grade (400 mg QD (n=4)): 1 (25) n (%)
- Drug-related dizziness, grade 3 or 4 (400 mg QD (n=4)): 0 n (%)
- Drug-related esophageal reflux, all grade (400 mg QD (n=4)): 0 n (%)
- Drug-related headache, all grade (400 mg QD (n=4)): 0 n (%)
- Drug-related nausea, all grade (400 mg QD (n=4)): 1 (25) n (%)
- Drug-related nausea, grade 3 or 4 (400 mg QD (n=4)): 0 n (%)
- Drug-related paresthesia, all grade (400 mg QD (n=4)): 1 (25) n (%)
- Drug-related paresthesia, grade 3 or 4 (400 mg QD (n=4)): 0 n (%)
- Drug-related thrombocytopenia, all grades (400 mg QD (n=4)): 0 n (%)
- Drug-related vomiting, all grade (400 mg QD (n=4)): 0 n (%)
- Drug-related weight increased, all grade (400 mg QD (n=4)): 1 (25) n (%)
- Drug-related weight increased, grade 3 or 4 (400 mg QD (n=4)): 0 n (%)
- Recommended phase II dose (RP2D) (QD, oral): 300 mg
- Additional patients (beyond DLT) who discontinued owing to AEs (all cohorts): 7 patients
- Dose reduction owing to dizziness (all cohorts): 4 n
- Patients with dose reductions owing to AEs (all cohorts): 11 patients
- Patients with dose-limiting toxicities (DLTs) (all cohorts (n=48)): 2 patients
- Treatment discontinuation because of AEs (all cohorts (n=48), data cutoff 21 July 2015): 8 n
- Drug-related anemia, Grade 1/2 (all dose cohorts (n=48)): 4 (8) n (%)
- Drug-related anemia, Grade 3 (all dose cohorts (n=48)): 3 (6) n (%)
- Drug-related anemia, Grade 4 (all dose cohorts (n=48)): 0 n (%)
- Drug-related anemia, all grades (all dose cohorts (n=48)): 7 (15) n (%)
- Drug-related diarrhea, all grade (all dose cohorts (n=48)): 7 (15) n (%)
- Drug-related diarrhea, grade 3 or 4 (all dose cohorts (n=48)): 0 n (%)
- Drug-related dizziness, all grade (all dose cohorts (n=48)): 11 (23) n (%)
- Drug-related dizziness, grade 3 or 4 (all dose cohorts (n=48)): 3 (6) n (%)
- Drug-related esophageal reflux, all grade (all dose cohorts (n=48)): 3 (6) n (%)
- Drug-related esophageal reflux, grade 3 or 4 (all dose cohorts (n=48)): 0 n (%)
- Drug-related headache, all grade (all dose cohorts (n=48)): 3 (6) n (%)
- Drug-related headache, grade 3 or 4 (all dose cohorts (n=48)): 0 n (%)
- Drug-related nausea, all grade (all dose cohorts (n=48)): 9 (19) n (%)
- Drug-related nausea, grade 3 or 4 (all dose cohorts (n=48)): 1 (2) n (%)
- Drug-related paresthesia, all grade (all dose cohorts (n=48)): 4 (8) n (%)
- Drug-related paresthesia, grade 3 or 4 (all dose cohorts (n=48)): 1 (2) n (%)
- Drug-related thrombocytopenia, Grade 1/2 (all dose cohorts (n=48)): 5 (10) n (%)
- Drug-related thrombocytopenia, Grade 3 (all dose cohorts (n=48)): 5 (10) n (%)
- Drug-related thrombocytopenia, Grade 4 (all dose cohorts (n=48)): 3 (6) n (%)
- Drug-related thrombocytopenia, all grades (all dose cohorts (n=48)): 13 (27) n (%)
- Drug-related vomiting, all grade (all dose cohorts (n=48)): 3 (6) n (%)
- Drug-related vomiting, grade 3 or 4 (all dose cohorts (n=48)): 0 n (%)
- Drug-related weight increased, all grade (all dose cohorts (n=48)): 4 (8) n (%)
- Drug-related weight increased, grade 3 or 4 (all dose cohorts (n=48)): 0 n (%)
- Drug-related anemia, all grades (all patients (n=48)): 15%
- Drug-related anemia, grade 3/4 (all patients (n=48)): 6%
- Drug-related dizziness (all patients (n=48)): 23%
- Drug-related nausea (all patients (n=48)): 19%
- Drug-related thrombocytopenia, all grades (all patients (n=48)): 27%
- Drug-related thrombocytopenia, grade 3/4 (all patients (n=48)): 17%
- Drug-related thrombocytopenia, all grades [1]: 44%
- Drug-related thrombocytopenia, grade 3/4 [1]: 38%
- Drug-related thrombocytopenia, Grade 1/2 [2]: 1 (6) n (%)
- Drug-related thrombocytopenia, Grade 3 [2]: 3 (19) n (%)
- Drug-related thrombocytopenia, Grade 4 [2]: 3 (19) n (%)
- Drug-related thrombocytopenia, all grades [2]: 7 (44) n (%)
- Drug-related thrombocytopenia, all grades [3]: 19%
- Drug-related thrombocytopenia, grade 3/4 [3]: 6%
- Drug-related thrombocytopenia, Grade 1/2 [4]: 4 (13) n (%)
- Drug-related thrombocytopenia, Grade 3 [4]: 2 (6) n (%)
- Drug-related thrombocytopenia, Grade 4 [4]: 0 n (%)
- Drug-related thrombocytopenia, all grades [4]: 6 (19) n (%)
- Grade 4 neurologic events (during the study): No grade 4 neurologic events
